RAM inhibit = inhibitors of the yeast RAM network; actives 1.8% (n = 190,000); inhibition, % at 50 µM; S. cerevisiae dse1pr::URA3 reporter, 5-FOA growth OD615, 2 d; analog-sensitive cbk1-as2 kinase mutant strain;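 active = inhibition above a set limit, 3 SD over mean compound inhibition, cut at about 8.4% in these data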;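 also: 0% = DMSO-only wells with no growth and 100% = 10 µM 1-NA-PP1 full growth; inhibition rescues growth on 5-FOA so higher OD means more RAM inhibition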
BB579 growth dn = chemicals that inhibit yeast BB579 growth in restrictive medium (lifespan-shortening candidates); actives 0.51% (n = 140,000); inhibition, % at 10 µM; S. cerevisiae BB579 growth, OD615, 48 h;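 active = inhibition above a set limit, 3 SD over the mean compound inhibition, cut at about 44% in these data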
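Test system: Saccharomyces cerevisiae DeaD strain BB579, replicative lifespan model yeast | Buffer or medium: Restrictive CSMM-D medium | Doses: One dose, 10 µM compound with 0.25% DMSO | Incubation: 48 h exposure, 30 °C | Detection: Culture absorbance at 615 nm | Control set: Amphotericin B at 10 µg/mL as positive control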
WT yeast gro inh = growth inhibition of WT yeast, mitochondrial fusion screen; AID 1362; actives 2.1% (n = 190,000); inhibition, % at 10 µM; mitochondrial fusion phenotypic screen, WT strain; in the data active = inhibition above about 58%; tested in S. cerevisiae
Yeast life ext = extends the lifespan of yeast; S. cerevisiae growth with nicotinamide, OD615; deaD strain in restrictive glucose medium; inhibition of the nicotinamide effect, % at 10 µM; actives 0.68% (n = 130,000);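 active = inhibition above a set limit, placed 3 SD over the median of all compounds, cut at about 26% in these data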;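 also: 0% = nicotinamide-treated wells and 100% = cells grown without nicotinamide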
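System: DeaD-strain S. cerevisiae / Buffer or medium: CSMM-D, restrictive glucose (dextrose) synthetic minimal medium / Probe or stimulus: nicotinamide, 1.5 mM, co-present with compound / Compound: one concentration, 10 µM, DMSO 0.25% / Incubation: 48 h compound exposure at 30 °C, humidified / Technique: optical density (absorbance) at 615 nm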
Cl transport mod = modulators of human KCC2 chloride dependent transport | KCC2 cells, thallium flux FluoZin-2 fluorescence | B-score of Tl+ flux slope (higher = more flux/activation; lower = inhibition) at 10 µM | actives 2.2% (n = 190,000) | AID 1456;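 active = thallium flux slope and its plate-corrected score both differing from the plate sample mean at a set confidence after two filtering rounds, in either direction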;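 also: slope of fluorescence scaled to starting intensity during 10 to 20 s after thallium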
Numbers without * were called inactive; i = inactive; . = no result shown. Hits are enriched below; roughly 5.5% of the tested compounds scored in any of these assays.

SMILES	RAM inhibit	BB579 growth dn	WT yeast gro inh	Yeast life ext	Cl transport mod
COc1ccc(OCC(=O)NNc2c3ccccc3nc3ccccc23)cc1	2	-20	64*	-5	.
O=C1CN(C(=O)COC(=O)c2cccc(OCc3ccccc3)c2)c2ccccc2N1	2	-17	-3	-5	1
N#Cc1c2nc3ccccc3nc2n2cc(NC(=O)c3ccc(F)cc3)ccc12	9.8*	-20	8	-2	0.69
CC(C)(C)n1nc(-c2ccc(Cl)cc2)c2c(N)ncnc21	-1	83*	3	-18	-0.57
COC(=O)c1cn(N(C)c2ncc(C(F)(F)F)cc2Cl)c(=O)c2ccccc12	4	-27	72*	-6	.
COc1cc2c(=O)n(CCC(=O)NCC3CCCO3)c(=O)n(CC(=O)c3ccc(Cl)cc3)c2cc1OC (configuration not stated)	1	.	13	.	-0.17
Cc1ccc(NC(=S)NCC(C)CSc2ccc(Cl)cc2)cc1 (configuration not stated)	2	.	81*	.	0.0041
O=C(Nc1ccccc1Oc1ccccc1)c1cc([N+](=O)[O-])ccc1Cl	5	-23	76*	1	-0.038
CN(C)c1ccc(/C=C/C(=O)c2c(O)c3ccccc3oc2=O)cc1	.	.	.	.	i
CS(=O)(=O)NCCC1=CCCCC1	1	18	-8	-4	-0.41
N#Cc1ccccc1NC(=O)c1ccc2c(Cl)c3c(nc2c1)CCCC3	1	45*	32	-2	-0.86
COc1cccc(/C=C/C(=O)c2cccc([N+](=O)[O-])c2)c1	1	.	12	.	-0.17
CCc1ccc(CN(C)C(=O)CCc2nc3ccccc3n(-c3ccc(OC)cc3)c2=O)cc1	2	.	58*	.	-0.41
COC(=O)c1ccc(-n2c(C)cc(C(=O)COC(=O)CC3Sc4ccccc4NC3=O)c2C)cc1 (configuration not stated)	8.8*	-28	41	-2	-1.1
O=C(CSc1nc2ncccc2[nH]1)c1ccc2c(c1)OCO2	.	.	.	.	0.79
CC(C)CC1N=C2c3ccccc3N=C(SCc3cc(=O)n4ccccc4n3)N2C1=O (configuration not stated)	.	.	.	.	-0.51
CNCc1ccccc1Sc1ccc(OC)c(OC)c1	0	-11	-9	-6	-0.84
O=c1c2cc(Br)ccc2nc(-c2cccc(C(F)(F)F)c2)n1O	0	-32	9	34	24*
CC(C)n1c(-c2ccccc2)nc(=S)c2c1CCCC2	1	-47	-13	10	0.68
CS(=O)(=O)N1CCC(C(=O)N2CCc3ccccc3C2)CC1	1	-19	4	-7	-0.19
COc1ccc(/C=C/C(=O)c2cc(Cl)ccc2O)c(OC)c1	.	.	.	.	0.64
CSc1ccccc1NC(=O)COc1ccc(Cl)cc1Cl	4	-26	12	-3	1.4
S=C(NC1CCCCC1)N(CCc1ccccc1)CCc1ccccc1	7	-29	62*	4	-0.76
N#CCC(=O)N/N=C/c1ccccc1Cl	3	.	-5	.	-1.1
Cc1cccc(N2CCN(C(=O)CCCSc3nc4ccccc4[nH]3)CC2)c1C	0	-42	2	-9	-0.38
SMILES	RAM inhibit	BB579 growth dn	WT yeast gro inh	Yeast life ext	Cl transport mod
COc1ccc(OC)c(-c2csc(NC(=O)C3COc4ccccc4O3)n2)c1 (configuration not stated)	2	.	39	.	-0.019
COc1ccc2[nH]c(=O)c(CN(Cc3ccco3)Cc3nnnn3Cc3ccccc3)cc2c1	9.7*	-28	21	-7	0.042
COc1cc(CNc2ccc(CNc3ncn[nH]3)cc2)ccc1OCC(=O)NC(C)(C)C	2	-25	18	1	-0.62
Fc1ccc(NC(=S)N2CCn3cccc3C2c2cccnc2)cc1 (configuration not stated)	0	.	-6	.	0.15
CCOc1ccccc1Nc1nnc(SCC(=O)NC(=O)c2cccn2C)s1	3	-22	9	0	-1.5
Cc1sc2nc3c4ccccc4c(NCc4ccco4)nn3c(=O)c2c1C	5	-61	63*	-14	0.53
COc1ccc2[nH]c(C)c(CCNC(=S)Nc3cc(C)ccc3C)c2c1	3	-24	5	0	0.39
CCCC(=O)Nc1c(-c2ccccc2)c(=O)c(C)nn1-c1ccc(C)cc1	.	.	.	.	0.83
Cc1oc(-c2cccc(Br)c2)[n+]([O-])c1C	1	.	-6	.	0.25
COc1ccc(C2N(S(=O)(=O)c3ccccc3)CCN2S(=O)(=O)c2ccc(C)cc2)cc1 (configuration not stated)	5	-63	12	1	-0.13
CCCn1c(N)c(C(=O)CSc2nnnn2-c2ccc(O)cc2)c(=O)n(C)c1=O	5	-35	2	0	-1.5
NC(=O)c1sc2nc(-c3ccco3)ccc2c1N	2	53*	2	-24	0.22
Cc1cc([N+](=O)[O-])c2[nH]c(C(=O)N/N=C/c3ccccc3C(=O)O)c(-c3ccccc3)c2c1	8.7*	-65	14	-14	-1
Nc1nc(COc2ccc3ccccc3c2)cs1	0	7	75*	-19	-2.7
Cc1cc(C)c(C#N)c(SCc2nnc(-c3ccccc3[N+](=O)[O-])o2)n1	11*	.	19	.	-1.6
Cc1ccc(-c2ccc(/C=C3\C(=O)ON=C3c3ccccc3)o2)c([N+](=O)[O-])c1	7	-21	36	71*	-0.77
Cc1cccc(C)c1NC(=S)NC(=O)c1ccc(Br)o1	0	.	3	.	192*
Cc1c(C(=O)N2c3ccccc3Sc3ccccc32)cccc1[N+](=O)[O-]	3	-22	35	-2	-0.23
COc1ccc(OCc2n[nH]c(=S)o2)cc1	1	0	-1	-7	-3.1
C=CCn1c(=O)[nH]c2cc(C(=O)N3CCN(c4ccc(C(C)=O)cc4)CC3)ccc2c1=O	3	-46	22	55*	1.8
CCOc1ccc(NC(=O)Cn2nnc(C(=O)NCc3ccccc3OC)c2N)cc1	9.9*	-60	-8	-3	1.6
CCC1Oc2ccc(C)cc2N(CC(=O)NCCN2C(C)CCCC2C)C1=O (configuration not stated)	0	-2	10	-11	0.16
C#Cc1ccc([C@H]2C=C(C(=O)Nc3ccccc3)O[C@@H](OCc3ccc(CO)cc3)C2)cc1	.	.	.	.	0.99
c1cn2cc(-c3ccc4c(c3)OCO4)nc2s1	1	40	79*	-13	-0.29
N#CC(C#N)C(c1ccsc1)c1c(-c2ccccc2)[nH][nH]c1=O (configuration not stated)	2	-62	6	40*	1.4
COc1ccc(CCNC(=O)c2ccc3ccccc3n2)cc1OC	-1	.	-4	.	.
CC1CCCC(NC(=O)CNC(=S)N(Cc2ccccc2)Cc2cccs2)C1C (configuration not stated)	2	.	65*	.	0.038
CC1(C)CC(=O)c2c(Cc3ccccc3)n[nH]c2C1	2	-17	9	-17	-0.48
